Assay results as given in ChEMBL document CHEMBL5678815 (Clin Cancer Res, 2017).
The source made the active and inactive calls. The rule behind the calls is not given here.

Key:
[1] = target: Calcium/calmodulin-dependent protein kinase type 1G (Homo sapiens) (UniProt Q96NX5); assay: Inhibition of human CAMK1G assessed as remaining activity at 1 uM by ATP-competition binding assay relative to control
Summary of the method: (§1)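 KINOMEscan ATP-site-dependent competition binding panel of 395 human kinases, with compound tested at 1 μM. Binding is reported as remaining signal relative to control.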

[2] = target: Cyclin-dependent kinase 9 (Homo sapiens) (UniProt P50750); assay: Inhibition of human CDK9 assessed as remaining activity at 1 uM by ATP-competition binding assay relative to control; summary of the method: as §1
Chain of Cyclin-dependent kinase 9 (Homo sapiens) (P50750 whole entry): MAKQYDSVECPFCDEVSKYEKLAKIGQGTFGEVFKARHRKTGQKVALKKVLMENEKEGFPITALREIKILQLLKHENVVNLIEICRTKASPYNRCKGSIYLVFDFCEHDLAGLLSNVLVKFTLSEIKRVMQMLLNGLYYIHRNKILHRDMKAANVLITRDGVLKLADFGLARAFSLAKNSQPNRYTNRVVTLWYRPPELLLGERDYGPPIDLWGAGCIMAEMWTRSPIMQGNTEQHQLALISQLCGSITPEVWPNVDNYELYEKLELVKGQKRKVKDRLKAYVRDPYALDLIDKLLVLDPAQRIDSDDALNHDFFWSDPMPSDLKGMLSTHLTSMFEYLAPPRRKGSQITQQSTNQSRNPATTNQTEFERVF

[3] = target: Serine/threonine-protein kinase 17A (Homo sapiens) (UniProt Q9UEE5); assay: Inhibition of human DRAK1 assessed as remaining activity at 1 uM by ATP-competition binding assay relative to control; summary of the method: as §1
Chain of Serine/threonine-protein kinase 17A (Homo sapiens) (Q9UEE5 whole entry): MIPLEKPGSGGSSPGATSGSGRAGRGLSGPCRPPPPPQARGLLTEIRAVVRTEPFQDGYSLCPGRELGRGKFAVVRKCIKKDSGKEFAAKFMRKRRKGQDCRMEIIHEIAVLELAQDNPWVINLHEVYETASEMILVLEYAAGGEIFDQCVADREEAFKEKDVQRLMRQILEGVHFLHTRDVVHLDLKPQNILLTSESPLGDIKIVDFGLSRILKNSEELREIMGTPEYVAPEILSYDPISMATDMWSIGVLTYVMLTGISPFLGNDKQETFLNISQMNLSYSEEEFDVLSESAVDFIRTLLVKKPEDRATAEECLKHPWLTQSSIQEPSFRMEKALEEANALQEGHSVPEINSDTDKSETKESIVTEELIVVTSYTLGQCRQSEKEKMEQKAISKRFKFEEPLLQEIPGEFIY

[4] = target: Receptor tyrosine-protein kinase erbB-4 (Homo sapiens) (UniProt Q15303); assay: Inhibition of human ERBB4 assessed as remaining activity at 1 uM by ATP-competition binding assay relative to control
Summary of the method: (§2)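 Single-point profiling at 1μM in an ATP-site-dependent competition binding assay across a panel of 395 human kinases, including mutant forms. The read-out is kinase binding signal in the presence of test agent, expressed as inhibition relative to the control signal. This screen assessed noncovalent binding interactions.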

[5] = target: Fibroblast growth factor receptor 3 (Homo sapiens) (UniProt P22607); assay: Inhibition of human FGFR3 assessed as remaining activity at 1 uM by ATP-competition binding assay relative to control; summary of the method: as §2
[6] = system: Epidermal growth factor receptor (Homo sapiens), P00533 [L861Q]; assay: Inhibition of human EGFR L861Q mutant assessed as remaining activity at 1 uM by ATP-competition binding assay relative to control
Summary of the method: (§3)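 KINOMEscan ATP-site-dependent competition binding assay across a 395-kinase human panel including mutants; compound tested at 1μM; binding expressed relative to control signal.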

[7] = target: Homeodomain-interacting protein kinase 1 (Homo sapiens) (UniProt Q86Z02); assay: Inhibition of human HIPK1 assessed as remaining activity at 1 uM by ATP-competition binding assay relative to control; summary of the method: as §2
[8] = system: Mast/stem cell growth factor receptor Kit (Homo sapiens), P10721 [L576P]; assay: Inhibition of human KIT L576P mutant assessed as remaining activity at 1 uM by ATP-competition binding assay relative to control; summary of the method: as §2
Chain of Mast/stem cell growth factor receptor Kit (Homo sapiens), P10721 [L576P] (P10721 whole entry L576P): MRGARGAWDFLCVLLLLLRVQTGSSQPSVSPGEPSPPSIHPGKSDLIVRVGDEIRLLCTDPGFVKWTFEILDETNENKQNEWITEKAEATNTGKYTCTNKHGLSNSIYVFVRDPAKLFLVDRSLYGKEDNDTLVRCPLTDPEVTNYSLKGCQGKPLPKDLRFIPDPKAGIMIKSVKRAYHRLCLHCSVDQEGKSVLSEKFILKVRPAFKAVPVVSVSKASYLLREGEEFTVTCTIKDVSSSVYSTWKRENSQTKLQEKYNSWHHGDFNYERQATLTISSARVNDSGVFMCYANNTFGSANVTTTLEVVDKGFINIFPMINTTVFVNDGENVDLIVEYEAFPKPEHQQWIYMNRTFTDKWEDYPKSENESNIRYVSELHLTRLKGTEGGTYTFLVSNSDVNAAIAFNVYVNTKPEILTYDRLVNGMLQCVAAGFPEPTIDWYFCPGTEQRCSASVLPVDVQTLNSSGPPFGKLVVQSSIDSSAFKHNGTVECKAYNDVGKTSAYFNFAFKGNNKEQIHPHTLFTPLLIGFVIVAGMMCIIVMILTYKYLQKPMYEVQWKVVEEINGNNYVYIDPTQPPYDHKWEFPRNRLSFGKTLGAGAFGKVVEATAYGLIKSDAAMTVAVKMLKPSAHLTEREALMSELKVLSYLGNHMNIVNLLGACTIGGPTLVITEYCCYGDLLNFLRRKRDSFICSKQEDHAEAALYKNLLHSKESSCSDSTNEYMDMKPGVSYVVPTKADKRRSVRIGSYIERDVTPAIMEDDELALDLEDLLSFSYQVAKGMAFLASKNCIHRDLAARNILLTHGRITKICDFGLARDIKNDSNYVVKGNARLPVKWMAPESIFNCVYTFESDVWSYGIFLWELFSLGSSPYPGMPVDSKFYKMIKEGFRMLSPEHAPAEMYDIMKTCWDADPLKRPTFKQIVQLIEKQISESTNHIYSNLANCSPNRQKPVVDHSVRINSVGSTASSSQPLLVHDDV

[9] = target: Serine/threonine-protein kinase MAK (Homo sapiens) (UniProt P20794); assay: Inhibition of human MAK assessed as remaining activity at 1 uM by ATP-competition binding assay relative to control; summary of the method: as §2
[10] = system: Mast/stem cell growth factor receptor Kit (Homo sapiens), P10721 [V559D]; assay: Inhibition of human KIT V559D mutant assessed as remaining activity at 1 uM by ATP-competition binding assay relative to control; summary of the method: as §2
Chain of Mast/stem cell growth factor receptor Kit (Homo sapiens), P10721 [V559D] (P10721 whole entry V559D): as the sequence (P10721 whole entry L576P) above, with V559D, P576L counted along it

[11] = target: Mitogen-activated protein kinase 14 (Homo sapiens) (UniProt Q16539); assay: Inhibition of human P38alpha assessed as remaining activity at 1 uM by ATP-competition binding assay relative to control; summary of the method: as §2
Chain of Mitogen-activated protein kinase 14 (Homo sapiens) (Q16539 whole entry): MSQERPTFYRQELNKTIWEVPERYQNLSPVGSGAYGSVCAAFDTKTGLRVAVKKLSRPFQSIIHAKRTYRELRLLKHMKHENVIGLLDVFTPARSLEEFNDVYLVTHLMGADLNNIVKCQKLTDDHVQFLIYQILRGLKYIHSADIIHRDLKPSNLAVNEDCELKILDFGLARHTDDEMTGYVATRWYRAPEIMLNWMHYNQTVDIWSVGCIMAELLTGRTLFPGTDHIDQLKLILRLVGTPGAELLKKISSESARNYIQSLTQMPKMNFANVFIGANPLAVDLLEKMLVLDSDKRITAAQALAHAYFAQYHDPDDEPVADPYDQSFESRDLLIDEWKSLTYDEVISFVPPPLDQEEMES

[12] = target: Serine/threonine-protein kinase pim-3 (Homo sapiens) (UniProt Q86V86); assay: Inhibition of human PIM3 assessed as remaining activity at 1 uM by ATP-competition binding assay relative to control
Summary of the method: (§4)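 Single-concentration (1 μM) screen in an ATP-site-dependent competition binding assay (KINOMEscan, outsourced) covering 395 human kinases, mutants included. Non-covalent binding was read as the remaining signal relative to the control signal.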

[13] = system: Proto-oncogene tyrosine-protein kinase receptor Ret (Homo sapiens), P07949 [M918T]; assay: Inhibition of human RET M918T assessed as remaining activity at 1 uM by ATP-competition binding assay relative to control; summary of the method: as §4
Chain of Proto-oncogene tyrosine-protein kinase receptor Ret (Homo sapiens), P07949 [M918T] (P07949 whole entry M918T): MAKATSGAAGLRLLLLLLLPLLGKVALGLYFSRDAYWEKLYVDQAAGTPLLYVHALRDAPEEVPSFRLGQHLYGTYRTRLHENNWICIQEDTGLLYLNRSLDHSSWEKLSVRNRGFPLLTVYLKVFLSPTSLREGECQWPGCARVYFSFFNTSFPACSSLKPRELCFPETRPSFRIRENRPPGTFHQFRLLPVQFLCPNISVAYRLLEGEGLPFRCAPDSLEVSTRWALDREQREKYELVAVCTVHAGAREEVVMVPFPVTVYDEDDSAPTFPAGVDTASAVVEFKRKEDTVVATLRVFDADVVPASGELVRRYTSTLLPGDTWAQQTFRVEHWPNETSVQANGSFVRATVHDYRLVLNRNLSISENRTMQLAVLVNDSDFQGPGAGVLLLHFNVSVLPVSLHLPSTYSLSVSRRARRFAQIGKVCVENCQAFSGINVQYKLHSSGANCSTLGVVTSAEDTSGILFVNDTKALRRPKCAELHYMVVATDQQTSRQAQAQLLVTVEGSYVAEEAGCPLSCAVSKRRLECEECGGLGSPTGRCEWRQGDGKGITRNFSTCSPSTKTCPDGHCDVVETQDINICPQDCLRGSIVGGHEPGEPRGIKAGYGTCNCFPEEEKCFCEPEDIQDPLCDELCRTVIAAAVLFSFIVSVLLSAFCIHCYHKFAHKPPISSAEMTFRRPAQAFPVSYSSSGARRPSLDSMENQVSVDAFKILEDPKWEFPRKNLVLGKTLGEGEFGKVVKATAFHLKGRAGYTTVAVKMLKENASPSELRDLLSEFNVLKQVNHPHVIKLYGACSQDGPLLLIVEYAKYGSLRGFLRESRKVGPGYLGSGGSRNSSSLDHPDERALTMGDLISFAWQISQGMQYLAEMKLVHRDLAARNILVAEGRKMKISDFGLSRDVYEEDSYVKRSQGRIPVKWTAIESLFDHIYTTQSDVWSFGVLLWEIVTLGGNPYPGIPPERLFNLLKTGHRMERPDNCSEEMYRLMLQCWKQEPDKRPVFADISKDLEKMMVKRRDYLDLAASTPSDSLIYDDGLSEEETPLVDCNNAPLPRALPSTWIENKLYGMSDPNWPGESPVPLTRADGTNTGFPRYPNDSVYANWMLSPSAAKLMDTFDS

[14] = system: Proto-oncogene tyrosine-protein kinase receptor Ret (Homo sapiens), P07949 [V804L]; assay: Inhibition of human RET V804L assessed as remaining activity at 1 uM by ATP-competition binding assay relative to control; summary of the method: as §3
Chain of Proto-oncogene tyrosine-protein kinase receptor Ret (Homo sapiens), P07949 [V804L] (P07949 whole entry V804L): as the sequence (P07949 whole entry M918T) above, with V804L, T918M counted along it

[15] = target: Serine/threonine-protein kinase RIO2 (Homo sapiens) (UniProt Q9BVS4); assay: Inhibition of human RIOK2 assessed as remaining activity at 1 uM by ATP-competition binding assay relative to control; summary of the method: as §4
[16] = target: Ribosomal protein S6 kinase alpha-4 (Homo sapiens) (UniProt O75676); assay: Inhibition of human RPS6KA4 assessed as remaining activity at 1 uM by ATP-competition binding assay relative to control; summary of the method: as §4
[17] = target: Uncharacterized serine/threonine-protein kinase SBK3 (Homo sapiens) (UniProt P0C264); assay: Inhibition of human SgK110 assessed as remaining activity at 1 uM by ATP-competition binding assay relative to control; summary of the method: as §4
Chain of Uncharacterized serine/threonine-protein kinase SBK3 (Homo sapiens) (P0C264 whole entry): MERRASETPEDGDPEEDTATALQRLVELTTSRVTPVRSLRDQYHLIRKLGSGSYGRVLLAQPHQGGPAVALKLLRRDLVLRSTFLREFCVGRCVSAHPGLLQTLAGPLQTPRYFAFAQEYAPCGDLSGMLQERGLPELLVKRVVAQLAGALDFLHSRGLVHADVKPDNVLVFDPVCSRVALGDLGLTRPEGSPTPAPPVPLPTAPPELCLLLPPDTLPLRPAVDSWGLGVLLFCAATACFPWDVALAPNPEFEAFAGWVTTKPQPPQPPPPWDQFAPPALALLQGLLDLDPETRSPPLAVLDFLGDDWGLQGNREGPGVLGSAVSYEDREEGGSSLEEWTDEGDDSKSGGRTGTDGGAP

[18] = target: SRSF protein kinase 2 (Homo sapiens) (UniProt P78362); assay: Inhibition of human SRPK2 assessed as remaining activity at 1 uM by ATP-competition binding assay relative to control; summary of the method: as §4
[19] = target: Tyrosine-protein kinase Tec (Homo sapiens) (UniProt P42680); assay: Inhibition of human TEC assessed as remaining activity at 1 uM by ATP-competition binding assay relative to control; summary of the method: as §3
Chain of Tyrosine-protein kinase Tec (Homo sapiens) (P42680 whole entry): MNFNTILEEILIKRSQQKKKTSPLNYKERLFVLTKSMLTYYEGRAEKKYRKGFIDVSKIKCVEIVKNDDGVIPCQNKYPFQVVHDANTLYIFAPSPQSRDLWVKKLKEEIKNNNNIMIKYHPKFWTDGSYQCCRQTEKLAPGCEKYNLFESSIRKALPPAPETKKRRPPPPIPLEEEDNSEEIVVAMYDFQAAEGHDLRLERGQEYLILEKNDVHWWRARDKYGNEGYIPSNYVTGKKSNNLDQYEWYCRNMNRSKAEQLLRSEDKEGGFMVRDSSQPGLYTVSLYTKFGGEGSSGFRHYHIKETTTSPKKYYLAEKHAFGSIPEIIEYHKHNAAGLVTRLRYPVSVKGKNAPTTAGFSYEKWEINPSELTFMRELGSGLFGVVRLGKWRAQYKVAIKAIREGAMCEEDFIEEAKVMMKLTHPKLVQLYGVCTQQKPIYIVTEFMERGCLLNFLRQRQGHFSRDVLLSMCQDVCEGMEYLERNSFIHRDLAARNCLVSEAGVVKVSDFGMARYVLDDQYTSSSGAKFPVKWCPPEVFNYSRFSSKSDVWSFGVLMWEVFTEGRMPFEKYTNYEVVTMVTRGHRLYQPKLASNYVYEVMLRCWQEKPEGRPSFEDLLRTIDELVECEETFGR

[20] = target: Serine/threonine-protein kinase TNNI3K (Homo sapiens) (UniProt Q59H18); assay: Inhibition of human TNNI3K assessed as remaining activity at 1 uM by ATP-competition binding assay relative to control; summary of the method: as §4
[21] = target: Tyrosine-protein kinase TXK (Homo sapiens) (UniProt P42681); assay: Inhibition of human TXK assessed as remaining activity at 1 uM by ATP-competition binding assay relative to control; summary of the method: as §4
[22] = target: Tyrosine-protein kinase Yes (Homo sapiens) (UniProt P07947); assay: Inhibition of human YES assessed as remaining activity at 1 uM by ATP-competition binding assay relative to control; summary of the method: as §4
[23] = target: Tyrosine-protein kinase Tec (Homo sapiens) (UniProt P42680); assay: Inhibition of human TEC at < 100 nM by ATP-Competition Binding Assay
[24] = system: Splenocyte; assay: In vivo inhibition of BCR signaling in female […] mouse assessed as CD69 expression at 1.3 mg/kg, po administered and measured after stimulation with anti-IgM for 18 h by flow cytometry analysis; type: functional, organism-based
Summary of the method: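 Female C57BL/6 mice (5 per group per dose) were gavaged orally at 0.1–30 mg/kg. At 3 h, splenocytes were stimulated with anti-mouse IgM 10 μg/mL for 18 h at 37°C, 5% CO2. After Fc block, cells were stained for CD19 and CD69 with 7-AAD viability dye; >5,000 gated CD19+ cells acquired by flow cytometry.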

[25] = Antitumor activity against human CLL mononuclear cells xenografted NSG mouse assessed as reduction in the phosphorylation of PLCgamma2 at 0.3 mg/ml preadministered with compound via drinking water and measured after 3 weeks by flow cytometry analysis relative to control; type: functional, CLL mononuclear cell; parameters: scale not given: the % may be the effect or the level left
Summary of the method: (§5)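 Primary CLL patient mononuclear cells (1 × 10^8 per mouse) engrafted into NSG mice on day 0 after busulfan priming on day −1. Vehicle or drug was given in drinking water from day −1. Mice were killed 3 weeks after engraftment; spleens homogenized, filtered and RBC-lysed; whole blood collected. Six patients, 2–5 mice per patient; paired t-test per patient.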

[26] = Antileukemic activity against human CLL mononuclear cells xenografted NSG mouse assessed as reduction in spleen cells at 0.3 to 0.16 mg/ml preadministered with compound via drinking water and measured after 3 weeks by flow cytometry analysis relative to control; type: functional, CLL mononuclear cell; parameters: scale not given: the % may be the effect or the level left; settings: dose 0.3-0.16 mg/ml, at 0.16 to 0.3 mg/mL; summary of the method: as §5

Chain of Calcium/calmodulin-dependent protein kinase type 1G (Homo sapiens) (Q96NX5 whole entry): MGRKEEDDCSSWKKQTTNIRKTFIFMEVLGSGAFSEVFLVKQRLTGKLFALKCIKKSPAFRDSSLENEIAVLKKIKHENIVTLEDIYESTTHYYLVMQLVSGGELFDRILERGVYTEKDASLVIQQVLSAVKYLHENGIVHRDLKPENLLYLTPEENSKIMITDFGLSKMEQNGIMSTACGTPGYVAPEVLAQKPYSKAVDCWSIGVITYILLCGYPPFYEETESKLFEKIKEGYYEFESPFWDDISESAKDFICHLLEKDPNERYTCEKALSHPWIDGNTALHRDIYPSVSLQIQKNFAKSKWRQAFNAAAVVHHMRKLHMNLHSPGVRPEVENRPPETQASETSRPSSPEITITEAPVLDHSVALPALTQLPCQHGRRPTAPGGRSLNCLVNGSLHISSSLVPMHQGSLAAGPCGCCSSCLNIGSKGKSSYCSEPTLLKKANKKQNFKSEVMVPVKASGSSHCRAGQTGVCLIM

## CC#CC(=O)N1CCC[C@H]1c1nc(-c2ccc(C(=O)Nc3ccccn3)cc2)c2c(N)nccn12 [ACALABRUTINIB]
[1]
  Activity: 95%
[2]
  Activity: 87%
[3]
  Activity: 87%
[4]
  Activity: 4.3%
[5]
  Activity: 87%
[6]
  Activity: 84%
[7]
  Activity: 90%
[8]
  Activity: 63%
[9]
  Activity: 90%
[10]
  Activity: 53%
[11]
  Activity: 84%
[12]
  Activity: 84%
[13]
  Activity: 71%
[14]
  Activity: 93%
[15]
  Activity: 80%
[16]
  Activity: 90%
[17]
  Activity: 90%
[18]
  Activity: 85%
[19]
  Activity: 6.4%
[20]
  Activity: 38%
[21]
  Activity: 24%
[22]
  Activity: 83%
[23]
  inhibition: Active
[24]
  Activity: Active
[25]
  Activity: 68%
[26]
  Activity: 33%
